The target of one test is T1, human P2X1 receptor WT (Homo sapiens, UniProt P51575).
T1 sequence (P51575 1-399): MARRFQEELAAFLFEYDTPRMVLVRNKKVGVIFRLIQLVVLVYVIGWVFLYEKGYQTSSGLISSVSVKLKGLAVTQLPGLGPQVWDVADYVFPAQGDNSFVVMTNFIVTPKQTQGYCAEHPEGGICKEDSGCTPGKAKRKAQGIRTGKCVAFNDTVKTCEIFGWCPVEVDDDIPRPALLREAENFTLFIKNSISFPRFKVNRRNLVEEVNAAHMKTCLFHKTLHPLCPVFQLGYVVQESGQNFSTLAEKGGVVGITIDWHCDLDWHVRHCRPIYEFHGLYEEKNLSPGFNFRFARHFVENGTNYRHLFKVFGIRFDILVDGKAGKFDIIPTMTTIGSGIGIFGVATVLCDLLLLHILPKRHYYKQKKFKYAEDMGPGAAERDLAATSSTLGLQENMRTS
The test is described as follows: Two-electrode voltage clamp, WT P2X1 receptor in Xenopus oocytes. Type of test: cell-based. (In general: In two-electrode clamp one electrode senses voltage and the other passes current.)

For another test, the target named is T2, human P2X2 receptor WT (Homo sapiens, UniProt Q9UBL9).
T2 sequence (Q9UBL9 1-471): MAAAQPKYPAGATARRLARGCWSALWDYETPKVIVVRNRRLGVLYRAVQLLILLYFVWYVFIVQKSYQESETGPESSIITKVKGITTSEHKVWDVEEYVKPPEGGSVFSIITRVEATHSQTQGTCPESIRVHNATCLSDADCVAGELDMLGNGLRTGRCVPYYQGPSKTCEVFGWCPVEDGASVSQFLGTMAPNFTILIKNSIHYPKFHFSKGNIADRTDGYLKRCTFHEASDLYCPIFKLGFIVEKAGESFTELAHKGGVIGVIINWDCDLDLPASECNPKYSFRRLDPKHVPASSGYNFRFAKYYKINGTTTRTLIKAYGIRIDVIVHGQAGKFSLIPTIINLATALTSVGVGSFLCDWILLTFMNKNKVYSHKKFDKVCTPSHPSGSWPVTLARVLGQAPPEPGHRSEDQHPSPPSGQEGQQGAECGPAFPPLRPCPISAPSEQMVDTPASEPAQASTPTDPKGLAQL
The test is described as follows: Two-electrode voltage clamp, WT P2X2 receptor in Xenopus oocytes. Type of test: cell-based. Particulars: P2X2 WT.

The target in the next test is T3, P2X1 Cys2(1-6) chimera (Homo sapiens, UniProt P51575, A118P/A137L/A141G/A151Y/D154G/DEL120-123/E128S/F152Y/G124S/G131D/I144L/I161V/INS125RVHNAT/INS150P/K127L/K136E/K138D/K140L/K148R/N153Q/P134A/Q142N/R139M/S130A/T133V/T155P/V156S).
T3 sequence (P51575 with tags, fused parts or gaps A118P/DEL120-123/G124S/INS125RVHNAT/K127L/E128S/S130A/G131D/T133V/P134A/K136E/A137L/K138D/R139M/K140L/A141G/Q142N/I144L/K148R/INS150P/A151Y/F152Y/N153Q/D154G/T155P/V156S/I161V): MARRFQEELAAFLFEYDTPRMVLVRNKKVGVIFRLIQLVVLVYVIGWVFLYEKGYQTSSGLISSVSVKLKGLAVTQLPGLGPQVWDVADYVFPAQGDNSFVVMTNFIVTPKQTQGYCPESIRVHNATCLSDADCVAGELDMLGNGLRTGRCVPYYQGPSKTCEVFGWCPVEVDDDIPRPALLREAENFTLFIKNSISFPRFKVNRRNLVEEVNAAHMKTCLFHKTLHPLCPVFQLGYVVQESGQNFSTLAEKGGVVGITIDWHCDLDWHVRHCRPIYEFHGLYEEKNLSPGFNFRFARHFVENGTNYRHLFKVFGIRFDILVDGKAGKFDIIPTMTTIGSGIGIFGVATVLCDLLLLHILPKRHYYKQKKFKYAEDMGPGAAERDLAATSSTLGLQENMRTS
As to the kind of experiment: Two-electrode voltage clamp, chimera P2X1 Cys2. It counts as cell-based. Particulars: P2X1 Cys2(1-6).

The target in test [1] is T4, P2X2 receptor mutant D136K (Homo sapiens, UniProt Q9UBL9, D148K).
T4 sequence (Q9UBL9 1-471 D148K): T2 sequence (Q9UBL9 1-471) with D148K
The test is described as follows: Two-electrode voltage clamp, P2X2 mutant D136K. Type of test: cell-based. Particulars: read-out: ATP EC50.

The test system of the next test is P2X1 Del mutant receptor. The test is described as follows: Two-electrode voltage clamp, deletion mutant P2X1 Del. It counts as cell-based, human. The note with it: ATP 100 µM, up to 10 mM. Put shortly: (§1)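 Human P2X1 deletion-mutant cRNA made by T7 in vitro transcription and injected into stage V Xenopus laevis oocytes. Oocytes kept at 18°C in ND96 (pH 7.5, with gentamicin) and recorded 2–6 days later. Two-electrode voltage clamp at −60 mV, with 1.8 mM BaCl2 replacing CaCl2 in the bath.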

The next test addresses T5, DelD P2X1 receptor (Homo sapiens, UniProt P51575, D154F/DEL118-152/DEL160-165/K157P/V156D).
T5 sequence (P51575 with tags, fused parts or gaps DEL118-152/D154F/V156D/K157P/DEL160-165): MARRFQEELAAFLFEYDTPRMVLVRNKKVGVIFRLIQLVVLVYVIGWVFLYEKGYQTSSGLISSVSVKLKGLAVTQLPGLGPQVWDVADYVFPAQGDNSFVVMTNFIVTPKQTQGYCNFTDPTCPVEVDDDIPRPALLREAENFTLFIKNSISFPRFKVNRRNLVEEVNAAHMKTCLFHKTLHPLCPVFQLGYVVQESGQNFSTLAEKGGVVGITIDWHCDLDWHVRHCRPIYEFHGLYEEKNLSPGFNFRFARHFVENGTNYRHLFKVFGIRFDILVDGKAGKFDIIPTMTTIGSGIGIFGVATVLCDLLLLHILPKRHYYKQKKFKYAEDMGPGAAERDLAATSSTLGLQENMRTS
As to the kind of experiment: Two-electrode voltage clamp, deletion mutant DelD P2X1. Particulars: ATP up to 10 mM. Type of test: cell-based. Put shortly:
as §1

Test [2] has as its target Dictyostelium P2X receptors. The note with it: read-out: EC50 for ATP; ref Ludlow et al., 2009; cited from earlier work.

Positions count from the first letter of the chain named. “Also recorded” adds a separate entry of the source.

For `Nc1ncnc2c1ncn2[C@@H]1O[C@H](COP(=O)(O)OP(=O)(O)OP(=O)(O)O)[C@@H](O)[C@H]1O` [ATP], the “Decay Time” value on human P2X1 receptor WT (P2X1 WT, 100% to 50% decay of current) came out at 495 ± 45 ms; on P2X1 Cys2(1-6) chimera (100% to 50% decay), 1305 ± 176 ms. For the same compound, the “Peak amplitude of inward current” value on human P2X1 receptor WT (WT P2X1, ATP 100 µM, n = 12) was −9188 ± 590 nA. In addition, the EC50 – broadly, the concentration needed to bring the measured effect to its halfway point – at human P2X1 receptor WT (read-out: ATP EC50, P2X1 WT) is around 0.75 µM; on human P2X2 receptor WT (read-out: ATP EC50), around 10 µM; at P2X1 Cys2(1-6) chimera (read-out: ATP EC50), around 3 µM; in test [1], 3.87 µM; in test [2], 100 to 500 µM. Moreover, the Decay of current entry at human P2X2 receptor WT (100 µM ATP, 3 s application) was “no decay at end of 3 s pulse”. Moreover, the ATP-evoked current result is recorded as “barely detectable inward currents; also recorded: ineffective” in the test with P2X1 Del mutant receptor and “little or no response” at DelD P2X1 receptor.

These data come from paper PMC3268193 (British Journal of Pharmacology, 2012).
